# RORa activator: activates the human nuclear receptor RORA. AID 560. activation, % at 10 µM. 65,000 tested, 1.5% active. P35398. CHO-K1 Gal4-RORA LBD luciferase reporter, luminescence; percent increase over mock-subtracted basal signal;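 active means activation above the mean of all tested compounds plus 3 SD, cut at about 49% in these data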;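 further: 0% = DMSO-treated RORA cells and 100% = added signal equal to DMSO minus mock-transfected cells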
# HePTP inhibitor: inhibitors of human HePTP phosphatase; AID 521; 110,000 tested, 0.64% active; P35236; inhibition, % at 20 µM; recombinant HePTP phosphatase activity, OD absorbance; in the data active means inhibition above about 50%;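 further: plate controls were vehicle for no effect and reference inhibitor for full effect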
# D1 allo mod: D1 dopamine receptor (human) allosteric modulation; HEK293 D1, CRE-luciferase, dopamine EC30 potentiation; actives deviate in either direction; P21728; 58,000 tested, 5.9% active; B-score at 10 µM;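 active means luminescence count or its row- and column-corrected plate score outside the 99.7% band of the plate's sample wells, on either side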
# M1 ag: agonists of M1 muscarinic receptor. CHO-M1 cells, Fluo-4 calcium fluorescence, agonist mode; active compounds read high. B-score at 10 µM. 64,000 tested, 3% active. AID 626;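 active means fluorescence rise, raw or as B-score row- and column-corrected plate score, outside the 99.7% band of its plate's samples, either direction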
# SF1 activator: activates the human nuclear receptor SF-1. 65,000 tested, 1.9% active. Q13285. CHO-K1 Gal4-SF-1 LBD luciferase reporter; % increase over DMSO SF-1-specific signal. activation, % at 10 µM;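 active means activation above the mean activation of all tested compounds plus 3 SD, cut at about 50% in these data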
#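 material = CHO-K1 cells with Gal4–hSF-1 LBD chimera plus Gal4-driven luciferase | compound = 10 µM single point, 1% DMSO | incubation = 20 h compound exposure at 37 °C after 1 h cell settling | measured by = SteadyLite luciferase luminescence | evaluation = percent activation relative to DMSO median and mock-transfected background | control set = DMSO negative control and −SF1 background wells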
# M1 antag: blocks the rat M1 muscarinic receptor response to acetylcholine; P08482; CHO-M1 cells, Fluo-4 calcium, ACh EC80 antagonist mode; active compounds read low; B-score at 10 µM; 64,000 tested, 3.4% active; AID 628;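 active means calcium fluorescence response, raw or row-and-column corrected B-score, differing from the plate sample mean either way at a set confidence level, mostly lower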
# Target sequence (P08482 whole entry, looked up): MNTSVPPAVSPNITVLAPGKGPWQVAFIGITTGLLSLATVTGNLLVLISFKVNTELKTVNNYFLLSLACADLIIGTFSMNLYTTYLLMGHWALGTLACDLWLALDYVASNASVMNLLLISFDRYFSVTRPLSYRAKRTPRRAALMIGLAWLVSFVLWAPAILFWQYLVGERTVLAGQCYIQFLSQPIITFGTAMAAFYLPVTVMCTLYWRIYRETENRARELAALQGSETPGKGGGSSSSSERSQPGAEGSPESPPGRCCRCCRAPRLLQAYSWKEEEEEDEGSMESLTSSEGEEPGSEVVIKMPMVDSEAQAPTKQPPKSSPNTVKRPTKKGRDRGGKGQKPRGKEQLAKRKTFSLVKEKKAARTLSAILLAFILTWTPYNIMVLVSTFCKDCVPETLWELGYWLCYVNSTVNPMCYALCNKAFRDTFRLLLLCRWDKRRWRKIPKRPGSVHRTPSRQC
# D1 mod confirm: confirmation of human D1 dopamine receptor allosteric modulators. shares compounds with D1 allo mod. HEK293 D1 CRE-luciferase, dopamine EC30 potentiation; active compounds read high. 2,200 tested, 88% active. AID 642. luminescence at 10 µM;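 active means luminescence in either of two replicates above the same-plate mean plus 3 SD of the low-dose dopamine control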
# D1 ag no DA: activates D1 CRE-luciferase signal without dopamine present; shares compounds with D1 allo mod; HEK293 D1 CRE-luciferase, luminescence, no dopamine; active compounds read high; luminescence at 10 µM; 1,900 tested, 0.8% active; in the data active means luminescence above about 3900
# Isoprot counter: alters isoproterenol CRE-luciferase response in HEK293 cells; shares compounds with D1 allo mod; HEK293 D1 CRE-luciferase, isoproterenol EC30 counter-screen; calls only at 10 µM; 2,200 tested, 63% active; AID 647;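 active means luminescence in either replicate above plate mean of wells with a partly effective reference agonist dose plus 3 SD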;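 further: isoproterenol raises cAMP through native beta-adrenoceptor Gs so signal bypasses D1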
# Numbers without * were called inactive; i = inactive; nt = no result given; + = active, no number. The list is not random: actives were taken first. Their share in the collection is about 8.2%.
SMILES,RORa activator,HePTP inhibitor,D1 allo mod,M1 ag,SF1 activator,M1 antag,D1 mod confirm,D1 ag no DA,Isoprot counter
CC(=O)N(C)c1ccc(NC(=S)Nc2ccc(F)cc2)cc1,nt,3,nt,nt,nt,nt,nt,nt,nt
COc1ccc(N/C=C2\CCOC2=O)cc1,-29,7,3.2*,-0.36,-17,0.63,4948,1600,i
OC[C@H]1O[C@@H](n2cnc3c(Nc4ccccc4)ncnc32)[C@H](O)[C@@H]1O,5,9,6.6*,0.33,48,-0.17,7048*,nt,+
Cn1c(=O)[nH]c(=O)c2c1nc(NCCCn1ccnc1)n2CCOc1ccccc1,1,7,0.0066,0.56,4,0.41,nt,nt,nt
O=C(NCC1CCCO1)c1nn2c(c1Cl)NC(c1cccs1)CC2C(F)(F)F (stereo not drawn),nt,10,nt,nt,nt,nt,nt,nt,nt
c1ccc(Cc2nn3c(C4COc5ccccc5O4)nnc3s2)cc1 (stereo not drawn),8,9,6*,0.098,6,nt,14652*,1492,+
COc1cc2ccccc2cc1C(=O)Nc1cccc(S(N)(=O)=O)c1,nt,4,nt,nt,nt,nt,nt,nt,nt
O=C1CNCc2[nH]c3ccccc3c2N1c1ccccc1,-5,5,1.8,-0.76,3,0.052,nt,nt,nt
CCOC(=O)c1c(NC(=O)CSc2nnnn2C)sc(C)c1C,-11,3,1.7,0.65,-10,-0.81,nt,nt,nt
CCCC(c1nnnn1C1CCCC1)N1CCN(C(=O)c2ccco2)CC1 (stereo not drawn),-13,9,3.4*,-0.16,-11,-0.052,5248,1512,i
CC1(C)C(C#N)=C(N)OC2=C1C(=O)CCC2,-9,8,-0.31,0.035,2,0.61,nt,nt,nt
CC(=O)NS(=O)(=O)c1ccc(NS(=O)(=O)c2ccc(Br)cc2)cc1,nt,0,nt,nt,nt,nt,nt,nt,nt
COc1ccc2oc(=O)c(C(=O)N3CCN(c4ccccc4)CC3)cc2c1,15,6,-0.71,-0.0096,10,0.17,nt,nt,nt
CCCN1C(=O)c2ccccc2NC1c1ccc(OC)cc1O (stereo not drawn),20,-3,4.4*,-0.91,-24,-1.3,4884,1664,i
O=C1CC(c2ccsc2)c2cc3c(cc2N1)OCCO3 (stereo not drawn),-11,-7,5.8*,0.66,-10,0.62,14472*,1508,i
CN(C)c1nc(N)nc(CSc2n[nH]c(-c3ccccc3)n2)n1,-7,0,7.8*,0.66,32,0.032,9244*,1568,+
CCOC(=O)CSc1nc2ccc(N3CCOCC3)cc2c(=O)n1Cc1ccc2c(c1)OCO2,14,3,7*,0.00031,3,-0.17,9824*,1952,+
Cc1cc(C)c2nc(C(F)(F)F)nc(NCCCN3CCCC3=O)c2c1,-7,4,0.25,0.2,9,0.12,nt,nt,nt
CN(CC(=O)Nc1ccc(Cl)cc1)CC(=O)Nc1cc(Cl)ccc1C#N,-13,6,-0.0032,1.8,-4,1.4,nt,nt,nt
O=C(O)c1ccc(-c2ccc(O)c(F)c2)cc1,-10,0,5.9*,1.6,3,-0.97,7760*,1624,+
O=C(O)CCSc1nnc(-c2ccc3c(c2)OCO3)o1,-19,-1,nt,0.93,-43,0.33,nt,nt,nt
N/C(=N\OC(=O)c1ccccc1Br)c1cccnc1,nt,-11,nt,nt,nt,nt,nt,nt,nt
c1ccc(-c2nnc3sc(CN4CCc5ccccc54)cn23)cc1,16,nt,2.6*,0.7,30,-0.74,15088*,1624,i
Cc1cc(C)cc(-c2nnc(SCC(=O)NCc3cccs3)o2)c1,-4,1,0.25,-0.94,-3,-0.012,nt,nt,nt
FC(F)(F)c1cc(-c2ccco2)nc(NCc2ccco2)n1,13,9,15*,-1.2,6,0.76,10384*,1612,+
SMILES,RORa activator,HePTP inhibitor,D1 allo mod,M1 ag,SF1 activator,M1 antag,D1 mod confirm,D1 ag no DA,Isoprot counter
O=C(Oc1ccc(-c2nnco2)cc1)N1CCCCC1,11,nt,0.76,-0.036,41,0.34,nt,nt,nt
c1ccc2c(c1)CCCN2c1nc2ccccc2n2cnnc12,37,0,7*,-0.93,54*,0.085,9840*,1760,i
COc1ccc(OC)c(NC(=O)Cc2nn(C)c(=O)c3ccccc23)c1,-12,8,-0.18,-0.19,-12,-0.52,nt,nt,nt
O=c1c2ccccc2n(Cc2ccc(Cl)cc2)c(=O)n1Cc1ccco1,-20,1,8.5*,-0.23,6,1.3,16764*,1488,+
COC(=O)c1ccc(CSc2ncnc3ccccc23)o1,-25,-2,4.5*,0.88,14,0.54,9672*,nt,+
COc1cc(C(=O)N2CCN(S(=O)(=O)c3ccc(C)cc3)CC2)ccc1OCc1c(C)noc1C,3,3,-0.12,nt,13,nt,nt,nt,nt
N#Cc1cccc(NC(=O)COc2ccc(-n3ccnc3)cc2)c1,-4,6,nt,2.2,8,-1.9,nt,nt,nt
Cc1cccc(-c2nnc(SCc3cc(=O)[nH]c4ccccc34)n2C)c1,-12,7,-0.37,-0.91,-14,0.018,nt,nt,nt
CC(C)(C)C(=O)Nc1ccc(Cl)cc1C(=O)O,nt,-10,nt,nt,nt,nt,nt,nt,nt
CC(C)(C)C(=O)Nc1ccc(-c2nc3ccccc3o2)cc1,nt,-4,nt,nt,nt,nt,nt,nt,nt
CCCCc1nc(NCCN2CCOCC2)c(C#N)c2c1COC(C)(C)C2,-4,4,5.8*,-2.6,4,0.1,11452*,1780,+
CC(C)Nc1nc(NC(C)C)nc(N(C)C#N)n1,-2,2,16*,0.86,16,-0.11,21628*,1804,+
Cc1cc(NCCCn2ccnc2)n2c(nc3ccccc32)c1C#N,-7,-6,3.9*,-0.61,-4,0.085,7832*,1564,i
CCN(CCNC(=O)Nc1ccc(Cl)cc1)c1ccccc1,-9,4,-1.3,-0.7,6,-0.91,nt,nt,nt
CSc1ccc(C2NC(=O)CCC2[N+](=O)[O-])cc1 (stereo not drawn),nt,-4,nt,nt,nt,nt,nt,nt,nt
N#Cc1c(N2CCN(C(=O)c3ccco3)CC2)nc(-c2ccccc2)c2c1CCCC2,-10,2,2.8*,-0.6,-5,-0.019,13716*,1492,+
CCOC(=O)Nc1cccc(NC(=O)c2cc(OC)cc(OC)c2)c1,22,-3,-0.023,0.7,12,-0.028,nt,nt,nt
COc1ccc(N2Cc3cccc(C(=O)NC(C)CCc4ccco4)c3C2=O)cc1 (stereo not drawn),-24,16,3.4*,-0.37,-7,0.6,11280*,1872,+
CCc1nc2sc3ccccc3c(=O)c2c(=O)n1Cc1ccco1,0,nt,3.4*,0.92,5,-0.28,12936*,1700,i

# Compound activity deposited in PubChem by several laboratories.
